The record followed here is ChEMBL document CHEMBL1124485, “6-Alkyl-N,N-disubstituted-2-pyridinamines as anticonvulsant agents” (1989).

Where “and” joins values, the source holds several entries; their conditions need not be identical. Equal values may be shown once.

Common to all, as to type: functional
For assay [1], the system named is Mus musculus. The assay can be described thus: Lowest dose level at which mice fell off inverted screen during testing 120 min after intraperitoneal dosage. The procedure, abridged:
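Male Swiss-Webster mice (22-32 g), N = 5 per dose, given 10, 30, 100, 300 mg/kg ip. Tested 120 min after dosing on an inverted wire mesh screen. Value is the lowest dose level at which two or more mice fell off.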

Assay [2] has as its system Mus musculus. Kind of assay: Minimum effective dose at which mice were protected against tonic-extension produced by maximal electroshock during testing 120 min after intraperitoneal dosage. Particulars: ip, 2 h, read-out: MED. The procedure, abridged:
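Male Swiss-Webster mice (22-32 g), N = 5 per dose; dosed ip at 10, 30, 100, 300 mg/kg. Tested 120 min after dosing for protection against tonic extension from maximal electroshock. Value is the dose level at which two or more mice were protected.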

In assay [3] the test system is Mus musculus. The assay can be described thus: Effective dose required to inhibit ataxia after intraperitoneal administration in experiment 2. Particulars: ip. The procedure, abridged: (§1)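 Ataxia in mice after ip dosing: in-house, falling from an inverted wire mesh screen (Swiss-Webster mice); in NINCDS studies, falling from a rotating rod (CF-1 mice, 30% polyethylene glycol vehicle). ED50 was obtained by quantal probit analysis.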

Assay [4] deals with Mus musculus. The assay can be described thus: Effective dose against convulsions induced by clonic pentylenetetrazole after intraperitoneal administration in experiment 2. Conditions: ip. The method, boiled down: (§2)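 Male CF-1 mice (25-35 g) dosed ip. Pentylenetetrazol 85 mg/kg in 0.9% NaCl was given sc at the dorsal neck, and mice were observed 30 min. An anticonvulsant effect was prevention of all clonic seizures (≥5 s forelimb clonus). ED50 was obtained by quantal probit analysis; NINCDS testing used 30% polyethylene glycol vehicle.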

The subject of assay [5] is Mus musculus. The assay can be described thus: Effective dose against convulsions induced by maximal electroshock (MES) after intraperitoneal administration in experiment 1. Particulars: ip. The procedure, abridged:
(§3)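 Mice dosed ip and challenged by maximal electroshock, scoring protection from seizures; N = 10 mice per time-course point. ED50 was obtained by quantal probit analysis. Swiss-Webster mice were used in-house; CF-1 mice were used in NINCDS testing, where drug was in 30% polyethylene glycol at 10 mL/kg.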
(In general: In the maximal electroshock model the usual endpoint is tonic extension of the hind limbs.)

The test system of assay [6] is Mus musculus. Kind of assay: Effective dose against convulsions induced by maximal electroshock (MES) after intraperitoneal administration in experiment 2. Particulars: ip. The procedure, abridged: as §3
Assay [7] concerns Mus musculus. Kind of assay: Effective dose required for the inhibition of spontaneous locomotion after intraperitoneal administration in experiment 1. Particulars: ip.
The test system of assay [8] is Mus musculus. The assay can be described thus: Effective dose required to inhibit ataxia after intraperitoneal administration in experiment 1. Particulars: ip. The procedure, abridged: as §1
Assay [9] in a line: Protective index, ratio of ED50 ataxia and ED50 MES. The method, boiled down:
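Protective index is the ratio of the ataxia ED50 to the maximal electroshock ED50. Both were ip in mice and derived by quantal probit analysis.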

Assay [10] has as its system Mus musculus. The assay can be described thus: Effective dose against convulsions induced by clonic pentylenetetrazole after intraperitoneal administration in experiment 1. Particulars: ip. The procedure, abridged: as §2

In the assay with Mus musculus [1], `CCCCCCCc1ccnc(N2CCNCC2)c1` returned an MTC of 100 mg/kg. In addition, in the assay with Mus musculus [2], the minimal effective dose worked out at 30 mg/kg.
In the case of `CCCCSc1cccc(N2CCNCC2)n1`, the MTC with Mus musculus [1] is 100 mg/kg. Also, the minimal effective dose in the assay with Mus musculus [2] is 100 mg/kg.
In the assay on Mus musculus [1], `Cl.c1cc(CC2CCCCC2)nc(N2CCNCC2)c1` had an MTC of 100 mg/kg. For the same compound, the minimal effective dose with Mus musculus [2] came to 100 mg/kg.
`CCCCCCCc1cccc(N2CCN(C)CC2)n1.Cl`: in the assay with Mus musculus [1], the MTC is 300 mg/kg. The minimal effective dose in the assay with Mus musculus [2] worked out at 30 mg/kg.
As for `CCCCCCCc1cccc(N2CCCNCC2)n1`, in the assay on Mus musculus [1], the MTC is 100 mg/kg. Moreover, in the assay on Mus musculus [2], the minimal effective dose amounted to 30 mg/kg.
For orientation: ED50 means the midpoint of the dose-response relation. Low readings indicate an effect at a small dose, high ones a need for a large dose. As for `CCCCCCCCCc1cccc(N2CCNCC2)n1`, the median effective dose (ED50) in the assay on Mus musculus [3] was 42 mg/kg; in the assay with Mus musculus [4] it was over 100 mg/kg; in the assay on Mus musculus [5], 5.6 mg/kg; in the assay with Mus musculus [6], 7.8 mg/kg; with Mus musculus [7] it was 26 mg/kg; in the assay on Mus musculus [8], 30 mg/kg. Also, in the assay on Mus musculus [1], the MTC is 30 mg/kg. Moreover, the minimal effective dose in the assay on Mus musculus [2] was determined as 10 mg/kg. Besides, the Ratio in assay [9] is 5.4.
Take `CCCCCc1cccc(N2CCNCC2)n1`: the MTC in the assay on Mus musculus [1] stood at 30 mg/kg. Also, the minimal effective dose in the assay with Mus musculus [2] was 10 mg/kg.
For `Cc1cccc(N2CCNCC2)n1.Cl.Cl` the same measures were 30 mg/kg and over 300 mg/kg.
For `CC(C)(C)c1cccc(N2CCNCC2)n1.Cl` the same measures were 30 mg/kg and over 300 mg/kg.
As for `CCCCCCCc1cccc(N2CCCCC2)n1`, the MTC with Mus musculus [1] was over 300 mg/kg. In the assay with Mus musculus [2], the minimal effective dose is over 300 mg/kg.
On to `CCCCCCC(CCCCCC)c1cccc(N2CCNCC2)n1`, for which, in the assay on Mus musculus [1], the MTC was 100 mg/kg. In the assay with Mus musculus [2], the minimal effective dose is over 300 mg/kg.
As for `CCCCCCCc1cccc(N2CCOCC2)n1`, in the assay on Mus musculus [1], the MTC was over 300 mg/kg. Also, in the assay with Mus musculus [2], the minimal effective dose was found to be 300 mg/kg.
Regarding `CC(C)c1cccc(N2CCNCC2)n1.Cl.Cl`, in the assay on Mus musculus [1], the MTC was determined as 30 mg/kg. The minimal effective dose in the assay with Mus musculus [2] was over 300 mg/kg.
As for `c1ccc(CCc2cccc(N3CCNCC3)n2)cc1`, the MTC in the assay with Mus musculus [1] is 100 mg/kg. Also, the minimal effective dose in the assay on Mus musculus [2] was over 300 mg/kg.
Take `O=C1NC(=O)C(c2ccccc2)(c2ccccc2)N1` [PHENYTOIN]: the median effective dose (ED50) with Mus musculus [3] was 65 mg/kg; in the assay with Mus musculus [4], over 100 mg/kg; in the assay on Mus musculus [5], 8 mg/kg; with Mus musculus [7] it was over 65 mg/kg; in the assay on Mus musculus [8], 82 mg/kg.
As to `CCCCCCc1cccc(N2CCNCC2)n1`, the ED50 is 46 mg/kg in the assay on Mus musculus [3]; over 100 mg/kg in the assay on Mus musculus [4]; 7.3 mg/kg in the assay on Mus musculus [5]; 16 mg/kg in the assay on Mus musculus [6]; 20 mg/kg in the assay on Mus musculus [7]; 22 mg/kg in the assay with Mus musculus [8]. In the assay on Mus musculus [1], the MTC amounted to 100 mg/kg. Moreover, the minimal effective dose in the assay with Mus musculus [2] came to 10 mg/kg. In assay [9], the Ratio was 3 and 2.9.
In the assay with Mus musculus [1], `CCCc1cccc(N2CCNCC2)n1.Cl` registered an MTC of 3 mg/kg. The minimal effective dose with Mus musculus [2] came out at 10 mg/kg.
For `CCCCCCCCCCc1cccc(N2CCNCC2)n1`, in that order: 100 mg/kg and 30 mg/kg.
For `CCCCCCCCc1cccc(N2CCNCC2)n1` the same measures were 30 mg/kg and 10 mg/kg.
In the case of `CCCCc1cccc(N2CCNCC2)n1`, in the assay with Mus musculus [1], the MTC was 10 mg/kg. Moreover, the minimal effective dose in the assay with Mus musculus [2] stood at 30 mg/kg.
`CCCCCCCc1cccc(N2CCNCC2)n1`: the 50% effective dose (ED50) with Mus musculus [3] is 29 mg/kg; in the assay with Mus musculus [4], 21 mg/kg; in the assay on Mus musculus [5], 8.8 mg/kg; in the assay with Mus musculus [6] it was 6.4 mg/kg; in the assay on Mus musculus [7] it was 13 mg/kg; with Mus musculus [8], 45 mg/kg. Also, the MTC with Mus musculus [1] worked out at 100 mg/kg. Besides, the minimal effective dose in the assay with Mus musculus [2] was found to be 10 mg/kg. The Ratio in [9] was 5.1 and 4.5.
Regarding `NC(=O)N1c2ccccc2C=Cc2ccccc21` [CARBAMAZEPINE], the 50% effective dose (ED50) with Mus musculus [3] is 72 mg/kg; in the assay on Mus musculus [10], over 100 mg/kg; with Mus musculus [4], over 100 mg/kg; in the assay on Mus musculus [5], 9.8 mg/kg; with Mus musculus [6] it was 8.8 mg/kg; with Mus musculus [7] it was 50 mg/kg. In the assay with Mus musculus [8], this compound showed an ED50 of 41 mg/kg. For the same compound, the Ratio in [9] is 8.2.
